Experimental data published in article PMC5160999 (ChemMedChem, 2016).
Values after ≈ are worked out from the molar mass of the structure shown. Like-named read-outs stand apart in the source and are kept apart here.

Assays:
P. aeruginosa (PA01) = test: P. aeruginosa growth inhibition assay; assay type: cell-based; details: Pseudomonas aeruginosa
Summary of the method: (§1)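 Strains: A. baumannii ATCC 19606, K. pneumoniae ATCC 27736 and P. aeruginosa PA01, grown overnight in cation-adjusted Mueller-Hinton broth. Cultures diluted 1000-fold in fresh broth, with test compound as a 3-fold series from 1 mm to 46 nm. Incubated overnight at 37°C, 200 RPM; OD600 read. Rescue arm: farnesol 200 μm in the medium. Duplicate experiments, mean±SD.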

K. pneumoniae [1] = test: Synergy/antagonism two-drug combination assay, K. pneumoniae; assay type: cell-based
[2] = tested on: E. coli, A. baumannii, K. pneumoniae and P. aeruginosa; test: Synergy of 11 with fosmidomycin, mean over four Gram-negative bacteria; assay type: cell-based
A. baumannii [3] = test: A. baumannii growth inhibition assay; assay type: cell-based; details: Acinetobacter baumannii
Summary of the method: as §1

[4] = tested on: E. coli BL21(DE3) with PaFPPS overexpression; test: Growth inhibition of E. coli overexpressing PaFPPS; assay type: cell-based; details: Escherichia coli
EcFPPS = EcFPPS (Escherichia coli, UniProt P22939); test: EcFPPS inhibition, phosphate release assay; assay type: biochemical, E. coli
Chain of EcFPPS (P22939 whole entry): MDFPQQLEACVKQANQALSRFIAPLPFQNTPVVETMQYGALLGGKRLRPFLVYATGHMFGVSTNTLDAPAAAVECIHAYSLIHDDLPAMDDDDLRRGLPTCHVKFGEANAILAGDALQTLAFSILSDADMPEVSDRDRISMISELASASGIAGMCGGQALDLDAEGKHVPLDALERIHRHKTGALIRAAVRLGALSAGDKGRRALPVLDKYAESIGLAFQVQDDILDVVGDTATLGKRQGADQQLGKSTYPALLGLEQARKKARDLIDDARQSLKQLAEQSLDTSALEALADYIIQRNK
Summary of the method: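 Purified recombinant FPPS (25 ng) preincubated with test compound for 10 min at room temperature in pH 7.0 buffer (10 mm HEPES, 150 mm NaCl, 5 mm MgCl2). Compound diluted from 1 mm to 1 nm. Reaction started with 50 μm GPP, 50 μm IPP, purine nucleoside phosphorylase, inorganic phosphatase and ~600 μm MESG.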

[5] = tested on: S. aureus (Newman strain); test: S. aureus growth inhibition assay; assay type: cell-based; details: Staphylococcus aureus, read-out: IC50 S. aureus
Summary of the method: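 S. aureus Newman grown overnight in tryptic soy broth, then diluted 1000-fold in fresh medium. Test compound dosed as a 3-fold series from 1 mm to 46 nm. Incubated at 37°C, 200 RPM, overnight; growth read as OD600.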

[6] = tested on: E. coli, P. aeruginosa, K. pneumoniae and A. baumannii; test: Growth inhibition, four Gram-negative bacteria taken together; assay type: cell-based; details: read-out: IC50, activity against all four Gram-negatives
K. pneumoniae [7] = test: K. pneumoniae growth inhibition assay; assay type: cell-based; details: Klebsiella pneumoniae
Summary of the method: as §1

TbFPPS = TbFPPS (Trypanosoma brucei, UniProt Q86C09); test: TbFPPS inhibition, phosphate release assay; assay type: biochemical
Summary of the method: (§2)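 Purified enzyme (25 ng) preincubated with inhibitor for 10 min at room temperature in pH 7.0 buffer (10 mM HEPES, 150 mM NaCl, 5 mM MgCl2). Inhibitor stocks were 10 mM in DMSO or basic water, serially diluted from 1 mM to 1 nM. Reaction mix: 50 μM GPP, 50 μM IPP, purine nucleoside phosphorylase, inorganic phosphatase, ~600 μM MESG.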

A. baumannii [8] = test: Synergy/antagonism two-drug combination assay, A. baumannii; assay type: cell-based
[9] = target: T1, human geranylgeranyl diphosphate synthase (HsGGPPS) (Homo sapiens, UniProt O95749); test: HsGGPPS inhibition; assay type: biochemical
T1 sequence (O95749 1-300): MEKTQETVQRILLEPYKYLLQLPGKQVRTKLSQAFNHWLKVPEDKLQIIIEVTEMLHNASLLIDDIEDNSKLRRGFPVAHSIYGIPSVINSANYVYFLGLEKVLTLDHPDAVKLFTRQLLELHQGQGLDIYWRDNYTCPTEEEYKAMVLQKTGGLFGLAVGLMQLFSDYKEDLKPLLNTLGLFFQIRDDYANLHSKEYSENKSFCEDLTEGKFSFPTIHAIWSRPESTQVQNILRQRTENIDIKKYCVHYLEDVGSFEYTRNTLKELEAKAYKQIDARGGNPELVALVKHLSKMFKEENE

E. coli [10] = test: E. coli growth inhibition assay; assay type: cell-based; details: Escherichia coli
Summary of the method: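 E. coli K-12 or BL21(DE3). Overnight starter culture diluted 1000-fold and grown to OD600 ~0.3, then diluted 500-fold into LB. Test compound added as a 3-fold series from 1 mm to 46 nm. Incubated 12 h at 37°C with shaking at 200 RPM; growth read as A600. IC50 by nonlinear regression. Rescue arm: farnesol 200 μm in the medium. Duplicate experiments, mean±SD.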

P. aeruginosa = test: Synergy/antagonism two-drug combination assay, P. aeruginosa; assay type: cell-based
M. smegmatis = M. smegmatis growth inhibition; assay type: cell-based, Mycobacterium smegmatis
B. subtilis = B. subtilis growth inhibition assay; assay type: cell-based; details: Bacillus subtilis, read-out: IC50 B. subtilis
Summary of the method: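 B. subtilis ATCC 6051 grown overnight in LB and diluted 1000-fold in fresh LB. Test compound added as a 3-fold series from 1 mm to 46 nm. Incubated overnight at 37°C with shaking at 200 RPM; inhibition read from OD600.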

E. coli [11] = test: Synergy/antagonism two-drug combination assay, E. coli; assay type: cell-based
HEK293 = HEK293 toxicity assay; assay type: cell-based; details: Homo sapiens, HEK293, read-out: IC50 HEK293
HsFPPS = target: T2, HsFPPS (Homo sapiens, UniProt P14324); test: HsFPPS inhibition, phosphate release assay; assay type: biochemical, H. sapiens
T2 sequence (P14324 1-419): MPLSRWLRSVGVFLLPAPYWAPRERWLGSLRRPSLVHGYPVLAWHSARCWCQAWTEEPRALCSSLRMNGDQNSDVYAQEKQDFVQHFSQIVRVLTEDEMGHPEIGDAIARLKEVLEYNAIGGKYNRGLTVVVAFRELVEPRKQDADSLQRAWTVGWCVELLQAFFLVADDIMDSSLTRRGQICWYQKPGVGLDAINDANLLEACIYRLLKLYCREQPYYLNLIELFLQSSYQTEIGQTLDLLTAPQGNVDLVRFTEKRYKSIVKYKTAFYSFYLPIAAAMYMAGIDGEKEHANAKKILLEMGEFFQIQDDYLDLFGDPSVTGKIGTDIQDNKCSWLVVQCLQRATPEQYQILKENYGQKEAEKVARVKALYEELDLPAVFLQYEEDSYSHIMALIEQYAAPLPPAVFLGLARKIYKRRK

SmFPPS = SmFPPS (Schistosoma mansoni, UniProt G4VEL6); test: SmFPPS inhibition, phosphate release assay; assay type: biochemical
Summary of the method: as §2

PaFPPS = PaFPPS (Pseudomonas aeruginosa, UniProt Q9HWY4); test: PaFPPS inhibition, phosphate release assay; assay type: biochemical
Summary of the method: as §2

[12] = K. pneumoniae, combination of 11 with fosmidomycin
[13] = A. baumannii, combination of 11 with fosmidomycin
[14] = P. aeruginosa, combination of 11 with fosmidomycin
[15] = E. coli, combination of 11 with fosmidomycin

O=P([O-])(O)C(C[n+]1ccn(CCCc2ccc(F)c(F)c2)c1)P(=O)(O)O (stereo not shown) [compound 11, Hydrogen (2-(3-(3-(3,4-difluorophenyl)propyl)-1H-imidazol-3-ium-1-yl)-1-phosphonoethyl) phosphonate]
IC50 (P. aeruginosa (PA01); read-out: IC50 P. aeruginosa): 3.5 ± 0.78 µg/mL (≈ 8.53 µM)
IC50 (P. aeruginosa (PA01); read-out: IC50 with RA): 23 ± 7.8 µg/mL (≈ 56.1 µM)
IC50 (P. aeruginosa (PA01); read-out: IC50 without RA): 3.5 ± 0.78 µg/mL (≈ 8.53 µM)
FIC (K. pneumoniae [1]; [12]): 0.097 ± 0.012
FIC Index (K. pneumoniae [1]; [12]): 0.22 ± 0.026
MIC (K. pneumoniae [1]; Klebsiella pneumoniae): 6 µg/mL
mean FICI [2]: 0.42 ± 0.17
IC50 (A. baumannii [3]; read-out: IC50 A. baumannii): 2.8 ± 0.7 µg/mL (≈ 6.83 µM)
IC50 (A. baumannii [3]; read-out: IC50 with RA): 18 ± 4.9 µg/mL (≈ 43.9 µM)
IC50 (A. baumannii [3]; read-out: IC50 without RA): 2.8 ± 0.7 µg/mL (≈ 6.83 µM)
IC50 ([4]; BL21-DE3, read-out: IC50 with RA): 19 ± 2.4 µg/mL (≈ 46.3 µM)
IC50 ([4]; BL21-DE3, read-out: IC50 without RA): 1.6 ± 0.35 µg/mL (≈ 3.9 µM)
IC50 (EcFPPS): 120 ± 25 nM
IC50 [5]: > 100 µg/mL
IC50 [6]: 1 to 4 µg/mL (≈ 2.44 to 9.75 µM)
IC50 (K. pneumoniae [7]; read-out: IC50 K. pneumoniae): 2.3 ± 0.49 µg/mL (≈ 5.61 µM)
IC50 (K. pneumoniae [7]; read-out: IC50 with RA): 13 ± 1.8 µg/mL (≈ 31.7 µM)
IC50 (K. pneumoniae [7]; read-out: IC50 without RA): 2.3 ± 0.49 µg/mL (≈ 5.61 µM)
IC50 (TbFPPS): 120 ± 26 nM
FIC (A. baumannii [8]; [13]): 0.37 ± 0.17
FIC Index (A. baumannii [8]; [13]): 0.64 ± 0.23
MIC (A. baumannii [8]; Acinetobacter baumannii): 6 µg/mL
IC50 [9]: 390 ± 73 nM
IC50 (E. coli [10]; read-out: IC50 E. coli): 2.1 ± 0.57 µg/mL (≈ 5.12 µM)
IC50 (E. coli [10]; read-out: IC50 with RA): 19 ± 4.1 µg/mL (≈ 46.3 µM)
IC50 (E. coli [10]; read-out: IC50 without RA): 2.1 ± 0.57 µg/mL (≈ 5.12 µM)
FIC (P. aeruginosa; [14]): 0.27 ± 0.057
FIC Index (P. aeruginosa; [14]): 0.44 ± 0.12
MIC (P. aeruginosa; Pseudomonas aeruginosa): 10 µg/mL
IC50 (M. smegmatis; Mycolicibacterium smegmatis, read-out: IC50 M. smegmatis, cell growth inhibition): ~7 µg/mL (≈ 17.1 µM)
IC50 M. smegmatis (M. smegmatis; cell growth inhibition): 6.8 ± 3.0 µg/mL (≈ 16.6 µM)
IC50 (B. subtilis): 39 ± 13 µg/mL (≈ 95.1 µM)
FICI (E. coli [11]; E. coli cell growth, combination of 32 and 11): 0.31 ± 0.099
FIC (E. coli [11]; [15]): 0.24 ± 0.023
FIC Index (E. coli [11]; [15]): 0.39 ± 0.15
MIC (E. coli [11]; Escherichia coli): 6 µg/mL
IC50 (HEK293): 27 ± 4 µg/mL (≈ 65.8 µM)
IC50 (HsFPPS): 65 ± 12 nM
IC50 (SmFPPS): 570 ± 110 nM
IC50 (PaFPPS): 320 ± 68 nM
